Published values pooled from the literature.
Target: Mitogen-activated protein kinase 3 (MAPK3, Homo sapiens, UniProt P27361)

Compound | effect on | action | technique | cell line | tested at | quantity | value
Nc1ncnc2occ(-c3ccc(NC(=O)Nc4cc(C(F)(F)F)ccc4F)cc3)c12 | cell-free assay | inhibitor | – | – | 20 µM | remaining signal | 100%
Nc1cnc(N2CCc3cc(S(=O)(=O)Nc4c(F)cc(Cl)cc4F)cc(N4CCCC4=O)c32)nc1 | cell-free assay | – | competition with immobilised ligand | – | 1 µM | remaining binding | 91%
COc1cc(Nc2cnc(C#N)c(O[C@H](C)CN(C)C)n2)ncc1-c1cnn(C)c1 | enzyme activity | inhibitor | radiometric | – | 1 µM | remaining activity | 96%
CCC1(CC)NC(=O)c2c(c3ccc(Cl)c(Cl)c3n2C)C1C#N (stereo not shown) | thermal stability | – | DSF | – | 10 µM | ΔTm | 0 °C
FC(F)c1nc2ccccc2n1-c1nc(N2CCOCC2)nc(N2CCOCC2)n1 | enzyme activity | inhibitor | – | – | 10 µM | remaining activity | 106%
C[C@H](c1ccc(F)cc1)N(Cc1cccc(C(=O)O)c1)C(=O)c1cnc2ccccc2c1 | cell-free assay | – | competition with immobilised ligand | – | 1 µM | remaining binding | 100%
COc1cc2ncnc(Nc3ccc(Oc4ccccc4)c(C)c3C)c2cc1OC | enzyme activity | inhibitor | – | – | 1 µM | inhibition | 0%
CC(C)(C)c1nc2c(s1)c1nc(N)ncc1c1ccc(NS(=O)(=O)c3c(F)cccc3F)c(F)c12 | enzyme activity | inhibitor | radiometric | – | 1 µM | remaining activity | 84%
Cn1c2c(c3ccc(Cl)c(Cl)c31)C(C#N)C(C)(C)NC2=O (stereo not shown) | thermal stability | – | DSF | – | 10 µM | ΔTm | 0.1 °C
Cc1c[nH]c2nccc(Oc3c(F)cc(Nc4cc(Cl)nc(N)n4)cc3F)c12 | cell-free assay | – | competition with immobilised ligand | – | 0.1 µM | remaining binding | 90%
O=C1NC(=O)c2cc(Nc3ccc(F)cc3)c(Nc3ccc(F)cc3)cc21 | cell-free assay | – | – | – | 0.5 µM | remaining signal | 86.1%
Cc1nc(Cc2cccc(C(F)(F)F)c2)sc1-c1ccc(C(N)=O)nc1 | cell-free assay | – | competition with immobilised ligand | – | 1 µM | remaining binding | 96%
Nc1nc(Nc2ccccc2)sc1C(=O)c1c(F)cccc1F | enzyme activity | inhibitor | – | – | 10 µM | remaining activity | 72%
N#CC(c1ccnc(NCCc2cccnc2)n1)c1nc2ccccc2s1 (stereo not shown) | enzyme activity | inhibitor | – | – | 0.5 µM | remaining activity | 99.4%
Cn1c2c(Cl)c(Cl)ccc2c2cc[nH]c(=O)c21 | thermal stability | – | DSF | – | 10 µM | ΔTm | -0.4 °C
Nc1nc(NC2CCCCC2)sc1C(=O)c1ccccc1 | enzyme activity | inhibitor | – | – | 10 µM | remaining activity | 20%
O=C(NC[C@@H]1[C@H]2CN(C(=O)OCc3cc(C(F)(F)F)cc(C(F)(F)F)c3)C[C@@H]12)c1ccc2[nH]nnc2c1 | cell-free assay | – | competition with immobilised ligand | – | 1 µM | remaining binding | 100%

Compound | effect on | action | technique | cell line | tested at | quantity | value
COc1cc(/C=C/C(=O)CC(=O)/C=C/c2ccc(O)c(OC)c2)ccc1O | enzyme activity | inhibitor | – | – | 1 µM | activity vs control | 94%
O=C(Nc1cnn(-c2csc(C(=O)NC3COC3)c2)c1)Nc1ccccc1Cl | enzyme activity | inhibitor | – | – | 5 µM | remaining activity | 92.8%
Cc1cc(C)c(-n2ccn3nc(-c4cccnc4)cc23)cc1NC(=O)c1cc(C#N)cc(S(F)(F)(F)(F)F)c1 | cell-free assay | – | competition with immobilised ligand | – | 0.1 µM | remaining binding | 95.2%
CC1(C)NC(=O)c2[nH]c3c(Cl)c(Cl)ccc3c2C1C#N (stereo not shown) | thermal stability | – | DSF | – | 10 µM | ΔTm | 0.2 °C
CC/C(=N\NC(=O)NCc1cccc(O)c1)c1ccc(O)c(C)c1O | enzyme activity | inhibitor | – | – | 0.1 µM | inhibition | -2.7%
O=C1C(Cl)=C(N2C(=O)CCC2=O)C(=O)c2ccccc21 | enzyme activity | inhibitor | – | – | 0.5 µM | remaining activity | 99.3%
CCN1CCN(Cc2ccc(NC(=O)c3ccc(C)c(/C=C/c4cnc5[nH]ccc5c4OC)c3)cc2C(F)(F)F)CC1 | target engagement in cells | inhibitor | chemoproteomics | A-375 | 0.5 µM | inhibition | -18.7%
COc1ccc(COc2ccc(Cc3cnc(N)nc3N)cc2OC)cc1 | cell-free assay | – | – | – | 0.5 µM | remaining signal | 99.1%
CCN1CCC2(CC1)NC(=O)c1c(c3ccc(Cl)c(Cl)c3n1C)C2C#N (racemic) | thermal stability | – | DSF | – | 10 µM | ΔTm | 0 °C
Cc1ccc(C(=O)Nc2ccc(CN3CCN(C)CC3)c(C(F)(F)F)c2)cc1C#Cc1cnc2cccnn12 | enzyme activity | inhibitor | – | – | 23.5 nM | remaining activity | 100%
O=C(N[C@H]1CCCCC/C=C\C2C[C@@]2(C(=O)O)NC(=O)[C@@H]2C[C@@H](Oc3ccncc3)CN2C1=O)OC1CCCC1 (stereo partly shown) | binding | – | competition with immobilised ligand | – | 1 µM | remaining binding | 69%
CCN1CCN(Cc2ccc(NC(=O)c3ccc(C)c(Oc4ccnc5[nH]ccc45)c3)cc2C(F)(F)F)CC1 | target engagement in cells | inhibitor | chemoproteomics | A-375 | 5 µM | inhibition | -51.2%
Cn1c2c(c3ccc(Cl)c(Cl)c31)C(C#N)C1(CCNCC1)NC2=O (racemic) | thermal stability | – | DSF | – | 10 µM | ΔTm | 0.5 °C
Cn1c(=O)n(-c2ccc(C(C)(C)C#N)cc2)c2c3cc(-c4cnc5ccccc5c4)ccc3ncc21 | enzyme activity | inhibitor | – | – | 10 µM | remaining activity | 106%
Cn1nc(C(=O)NCc2ccc(C(=O)O)cc2)cc1-c1ccc2[nH]ccc2c1 | cell-free assay | – | competition with immobilised ligand | – | 0.1 µM | remaining binding | 94%
FC(F)(F)Oc1cccc(-c2cnc3ccc(-c4ccncc4)nn23)c1 | enzyme activity | inhibitor | radiometric | – | 5 µM | activity vs control | 82%
CNC(=O)c1cc(Oc2ccc(NC(=O)Nc3ccc(Cl)c(C(F)(F)F)c3)cc2)ccn1 | cell-free assay | – | – | – | 0.5 µM | remaining signal | 105%
